# MT1-MMP act inh: blockers of MT1-MMP proenzyme processing, primary screen, HT1080 RFP-PRO-GFP cells, GFP/RFP fluorescence | GFP/RFP ratio fluorescence, overnight; percent of plate control window, DMSO zero | GFP/RFP ratio change, % at 20 µM | 360,000 tested, 0.061% active;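 active means GFP/RFP ratio change of at least 30% with cell ATP level not reduced by more than half and red fluorescence within 50% of control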
#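 Test system: HT1080 RFP-PRO-GFP cells; Benchmarks: DMSO and RFP-L50D-GFP cell wells; Timing: cells overnight before dosing, compound overnight, 37 °C, 5% CO2; Compound: one 20 µM compound dose with 1% DMSO; Read-out: GFP/RFP fluorescence ratio.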
# MPTP inh: mitochondrial permeability transition pore inhibitors, primary screen, biochemical, isolated mouse mitochondria, absorbance | Ca2+ swelling absorbance, 30 min | inhibition, % at 10 µM | 360,000 tested, 1.4% active;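 active means inhibition of 50% or more, scaled per plate between neutral and stimulator controls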;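 further: 0% = DMSO wells given calcium and 100% = 1 mM EGTA wells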
# ADAM17 inh: ADAM17 inhibitors, primary screen, biochemical, QFRET; Disintegrin and metalloproteinase domain-containing protein 17 (Homo sapiens), P78536; recombinant ADAM17, EDANS/DABCYL FRET peptide cleavage; inhibition, % at 6.95 µM; 370,000 tested, 0.83% active;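 active means inhibition above the mean of compounds lying between control limits plus 3 SD, set per campaign, cut at about 8.5% in these data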;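 further: 0% = DMSO-only wells as the low control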
# ADAM10 inh: human ADAM10 inhibitors, primary screen, biochemical, QFRET, HTS; recombinant ADAM10, EDANS/DABCYL FRET peptide cleavage, 3 h; Disintegrin and metalloproteinase domain-containing protein 10 (Homo sapiens), O14672; inhibition, % at 7 µM; 370,000 tested, 0.62% active;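 active means inhibition above a per-campaign cutoff equal to the mean of compounds falling between control-based bounds plus 3 SD, cut at about 20% in these data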;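 further: 0% = DMSO wells while the 100% control is not disclosed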
# Target sequence (O14672 214-748 limits assumed): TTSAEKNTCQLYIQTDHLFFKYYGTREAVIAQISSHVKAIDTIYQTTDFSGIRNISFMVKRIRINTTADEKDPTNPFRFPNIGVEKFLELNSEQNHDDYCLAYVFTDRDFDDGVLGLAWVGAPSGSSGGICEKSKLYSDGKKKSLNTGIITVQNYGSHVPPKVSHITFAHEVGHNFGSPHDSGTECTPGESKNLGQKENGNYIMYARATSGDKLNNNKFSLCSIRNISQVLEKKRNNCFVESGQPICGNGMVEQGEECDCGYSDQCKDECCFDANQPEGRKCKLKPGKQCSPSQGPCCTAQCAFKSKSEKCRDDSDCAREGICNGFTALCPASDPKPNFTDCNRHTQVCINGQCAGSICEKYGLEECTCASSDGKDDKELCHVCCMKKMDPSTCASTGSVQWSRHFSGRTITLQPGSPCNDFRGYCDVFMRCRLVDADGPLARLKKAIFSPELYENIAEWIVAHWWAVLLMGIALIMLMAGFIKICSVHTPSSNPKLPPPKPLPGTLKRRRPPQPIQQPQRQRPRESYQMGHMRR
# SKN-1 inh: suppressors of acrylamide-induced Pgst-4::GFP reporter in worms, primary screen, SKN-1 inhibitor project, whole organism, uHTS, GFP/RFP fluorescence ratio, strain VP596; C. elegans VP596 Pgst-4::GFP/RFP ratio, 24 h; inhibition, % at 21.8 µM; 360,000 tested, 0.49% active;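 active means interference check ratio from 0.5 to 1.5 plus GFP to RFP signal ratio inhibition reaching or exceeding a fixed threshold, cut at about 30% in these data, passing the limit was not always enough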
# GRIN3A LBD mod: binders of NR3A ligand-binding domain, primary screen, biophysical, differential scanning fluorimetry, uHTS | Glutamate receptor ionotropic, NMDA 3A (GRIN3A) ligand-binding domain | NR3A LBD differential scanning fluorimetry, Tm shift; 0% = protein alone, 100% = glycine-bound protein | Tm shift relative to glycine control, % at 25 µM | 340,000 tested, 2.5% active;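 active means melting temperature shift of at least 10% of the positive control shift, at one fixed dose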
# ADAM10 ctr: ADAM10 inhibitors, counter-screen for ADAM17 exosite inhibitor project, biochemical, FRET, human ADAM10. shares compounds with ADAM17 inh. recombinant ADAM10, EDANS/DABCYL FRET peptide cleavage, 3 h. inhibition, % at 6.95 µM. 2,900 tested, 47% active. AID 743256, 2014;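 active means mean inhibition over the triplicate runs exceeds the activity threshold set in the earlier primary screen, cut at about 20% in these data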;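 further: 0% = DMSO wells and 100% = marimastat wells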
# ADAM17 confirm: ADAM17 inhibitors, hit retest, confirmation, biochemical, QFRET peptide cleavage; AID 743257, 2014; inhibition, % at 6.95 µM; 2,900 tested, 65% active; recombinant ADAM17, EDANS/DABCYL QFRET peptide cleavage; shares compounds with ADAM17 inh;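 active means mean inhibition across replicates above the hit cutoff set in the primary screen, cut at about 8.5% in these data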;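 further: 0% = DMSO wells and 100% = marimastat wells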
# An asterisk follows results filed as active; x = no result shown. Rows were chosen to be rich in hits. Some 4.7% of all compounds tested hit in one or more screens of this group.
SMILES,MT1-MMP act inh,MPTP inh,ADAM17 inh,ADAM10 inh,SKN-1 inh,GRIN3A LBD mod,ADAM10 ctr,ADAM17 confirm
COc1ccc(CN2CCN(Cc3c[nH]c4ccccc34)CC2CCO)cc1C (configuration not stated),x,1,-4,-2,-10,-1,x,x
COc1ccc(Nc2nc(N)nc(CSC(=S)N3CCCCC3C)n2)cc1 (configuration not stated),5,3,9.7*,11,4,-16,13,10*
CCn1c2ccccc2c2nnc(SCN3C(=O)c4ccccc4C3=O)nc21,-4,9,-4,-10,3,-1,x,x
COC(=O)[C@@]1(Cc2ccc(F)cc2)[C@H]2c3cc(C(=O)N(C)C)n(Cc4ccccc4)c3C[C@H]2CN1C(=O)c1ccccc1,x,x,9.4*,5,x,-2,-7,0
CCN(CC)c1ccc(NC(=O)CSc2nc3ccccc3c(=O)n2-c2cc(S(=O)(=O)N(C)C)ccc2C)cc1,-8,1,10*,19,10,-2,21*,15*
CCC/C(O)=C1\C(=O)CCCC1=NC(C)C(=O)O (configuration not stated),-1,-1,10*,6,4,-1,10,7
CC(C)(C)NC(=O)C(c1ccco1)N(C(=O)Cn1nnc(-c2ccc(F)cc2)n1)c1cccc(F)c1 (configuration not stated),-1,0,-2,1,23,-1,x,x
Cc1ccccc1NC(=O)Cn1c(CCC(=O)O)ccc1-c1cccs1,1,1,-24,-73,-3,-1,x,x
COc1ccc(CCN(C(=O)C(F)(F)F)C(C(=O)NC2CCCCC2)c2ccc(C)s2)cc1 (configuration not stated),3,4,9.1*,3,-8,0,-2,1
CN(Cc1ccccc1)C(=O)c1ccc(NC(=O)Cc2ccc(NC(=O)C3CCCN(C(=O)CCc4ccccc4)C3)cc2)cc1 (configuration not stated),5,2,9.4*,11,13,3,21*,11*
COc1ccc(C2/C=C\CN(C(=O)c3ccccc3)[C@H](Cc3ccccc3)C(=O)N2Cc2ccc(F)cc2)cc1 (some centres not stated),-6,0,11*,13,-20,1,21*,11*
CC(C)c1nnc(NC(=O)CC(C)c2ccccc2)s1 (configuration not stated),-2,0,1,12,10,1,x,x
CCc1ccc(NC(=O)NCCN2CCN(c3ccc(OC)cc3)CC2)cc1,-1,2,5,-1,10,1,x,x
Cc1cc(/C=C2\NC(=S)N(C)C2=O)ccc1N1CCCC1,-108,9,8.9*,9,22,-15,10,8
C=CCOc1ccc(C=NNc2ccc(S(=O)(=O)Nc3ccccc3C(=O)O)cc2[N+](=O)[O-])cc1OC,13,12,3,2,17,9,x,x
CN(Cc1ccccc1)C(=O)c1cccc(NC(=O)Cc2ccc(NC(=O)C3CCCN(C(=O)c4ccccc4)C3)cc2)c1 (configuration not stated),-4,-2,11*,10,-8,-1,-7,-2
Cc1ccc(NC(=O)COC(=O)c2cccc(OC(F)F)c2)cc1S(=O)(=O)N1CCCCC1,4,0,9.1*,12,-8,4,45*,25*
COc1ccc(C2CC(c3ccccc3)=NN2C(=O)CN2N=NC3C(=O)N(c4cccc(F)c4)C(=O)C32)cc1 (configuration not stated),4,0,14*,13,9,-1,9,4
Cc1cccc(Cn2cc(COC(=O)NCCc3c[nH]c4ccccc34)nn2)c1,x,x,-1,6,x,x,x,x
Cc1nn(CC(=O)NCCc2ccccc2)c(=O)c2cccn12,0,0,-4,-4,0,2,x,x
C#CCN(C[C@@H]1[C@@H](OC(=O)NC2CC2)[C@@H](OC(=O)NC2CC2)CN(C(=O)OC(C)C)N1C(=O)OC(C)C)S(=O)(=O)c1ccc(C)cc1,-4,0,2,4,2,x,x,x
O=C(Nc1ccc(F)c(Cl)c1)c1cc(C2CCCN(C(=O)CCc3ccccc3)C2)on1 (configuration not stated),2,3,5,12,13,x,x,x
CC(c1ccccc1)n1c(SCC(=O)N2CC(=O)Nc3ccccc32)nc2ccccc2c1=O (configuration not stated),-17,1,8.9*,15,17,-5,37*,16*
CN(c1ccc(OCc2ccc([N+](=O)[O-])cc2)cc1)S(=O)(=O)c1ccccc1,1,2,9.3*,15,5,0,17,13*
CCOc1cc(C(=O)Nc2ccc(S(=O)(=O)Nc3nnc(CC)s3)cc2)cc(OCC)c1OCC,6,0,1,7,6,-8,x,x
SMILES,MT1-MMP act inh,MPTP inh,ADAM17 inh,ADAM10 inh,SKN-1 inh,GRIN3A LBD mod,ADAM10 ctr,ADAM17 confirm
O=C(N/N=C/c1cn(-c2ccccc2)nc1-c1cc2ccccc2o1)c1ccccc1Br,0,3,-1,6,8,5,x,x
Cc1ccc(Cn2nnc3c2-c2cc(F)ccc2S(=O)(=O)N(C(C)(C)C)C3)cc1,x,x,9.5*,18,x,x,23*,11*
CC(C)NC(=O)C1CCN(C2CCN(C(=O)/C=C/c3cccs3)CC2)CC1,2,18,-2,-9,-7,1,x,x
CCOC(=O)c1ccc(Nc2nc(C)cc(=O)[nH]2)cc1,3,2,-3,-4,2,3,x,x
O=C(OCCOc1cccc(Cl)c1)c1cc(S(=O)(=O)N2CCOCC2)ccc1F,-2,-2,10*,6,11,1,12,6
CCC1(CC)SCCNC1=O,-2,-4,9.1*,7,0,0,-2,2

# Screening results: PubChem BioAssay, several laboratories
